This is an account of results in ChEMBL document CHEMBL1143691, “Unusual naphthoquinone derivatives from the twigs of Avicennia marina” (2007).

≈ marks a conversion by molar mass, not a printed value. Where only a bound is given, the exact number is not on record here.

Assay type in all cases: functional
One assay has as its system HeLa. Description: Cytotoxicity against human HeLa cells. The procedure, abridged:
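Cytotoxicity in HeLa human cervix carcinoma cells (DSM ACC 57). Reported as CC50, the concentration that kills 50% of treated cells.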

In the next assay the test system is K562. Description: Antiproliferative activity against human K562 cells.
The next assay concerns L929. Description: Antiproliferative activity against mouse L929 cells.
The next assay deals with Candida albicans. Description: Antimicrobial activity against Candida albicans BMSY 212 by micro-broth dilution method. In outline:
(§1)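 MIC by microbroth dilution following National Committee for Clinical Laboratory Standards guidelines; values are the mean of three independent experiments. Ciprofloxacin served as the antibacterial reference and amphotericin B as the antifungal reference.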
(Dilution methods test growth across graded concentrations, often in twofold steps.)

The next assay relates to Mycolicibacterium vaccae. In words: Antimicrobial activity against Mycobacterium vaccae IMET 10670 by microbroth dilution method. In outline: as §1
In assay [1] the test system is Mycolicibacterium fortuitum. Description: Antimicrobial activity against Mycobacterium fortuitum B by micro-broth dilution method. In outline:
as §1

For another assay, the system named is Staphylococcus aureus. In words: Antimicrobial activity against methicillin-resistant Staphylococcus aureus 134/93 by micro-broth dilution method. The procedure, abridged:
(§2)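 MIC determined by microbroth dilution following NCCLS (National Committee for Clinical Laboratory Standards) guidelines. Each value is the mean of three independent experiments.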

The next assay has as its system Enterococcus faecalis. In words: Antimicrobial activity against vancomycin-resistant Enterococcus faecalis 1528 by micro-broth dilution method. The procedure, abridged: as §2
In another assay the test system is Mycolicibacterium aurum. Description: Antimicrobial activity against Mycobacterium aurum SB 66 by micro-broth dilution method. The procedure, abridged:
as §1

Assay [2] deals with Mycolicibacterium smegmatis. In words: Antimicrobial activity against Mycobacterium smegmatis SG 987 by microbroth dilution method. In outline: as §1

In the assay on HeLa, `COc1c2c(c(OC)c3ccccc13)O[C@H](C(C)(C)O)C2` [AVICENOL C] displayed a CC50 of more than 10 µg/mL. In addition, the 50% growth inhibitory concentration (GI50) with K562 and with L929 was more than 10 µg/mL each time.
`C[C@@H]1[C@H](O)[C@@H](C)/C=C/C=C/C=C/C=C/C=C/C=C/C=C/[C@H](O[C@@H]2O[C@H](C)[C@@H](O)[C@H](N)[C@@H]2O)C[C@@H]2O[C@](O)(C[C@@H](O)C[C@@H](O)[C@H](O)CC[C@@H](O)C[C@@H](O)CC(=O)O[C@H]1C)C[C@H](O)[C@H]2C(=O)O` [AMPHOTERICIN B] registered a minimum inhibitory concentration (MIC) against Candida albicans of less than 0.05 µg/mL.
Compound `CC(=O)O[C@H]1C(=O)[C@@]2(C)[C@H]([C@H](OC(=O)c3ccccc3)[C@]3(O)C[C@H](OC(=O)[C@H](O)[C@@H](NC(=O)c4ccccc4)c4ccccc4)C(C)=C1C3(C)C)[C@]1(OC(C)=O)CO[C@@H]1C[C@@H]2O` [PACLITAXEL] showed a 50% cytotoxic concentration (CC50) in the assay with HeLa of 0.01 µg/mL (≈ 0.0117 µM). Moreover, the GI50 was 0.01 µg/mL (≈ 0.0117 µM) with K562 and 0.1 µg/mL (≈ 0.117 µM) in the assay with L929.
On to `O=C(O)c1cn(C2CC2)c2cc(N3CCNCC3)c(F)cc2c1=O` [CIPROFLOXACIN], for which the MIC in the assay with Mycolicibacterium vaccae is 0.2 µg/mL (≈ 0.604 µM); in [1], 0.2 µg/mL (≈ 0.604 µM); with Staphylococcus aureus it was 12.5 µg/mL (≈ 37.7 µM); against Enterococcus faecalis, 0.8 µg/mL (≈ 2.41 µM); against Mycolicibacterium aurum it was less than 0.05 µg/mL; in [2] it was 0.4 µg/mL (≈ 1.21 µM).
With `COC(=O)c1ccccc1/C(OC)=C1/C[C@@H](C(C)(C)O)OC1=O` [AVICENNONE A], the CC50 in the assay with HeLa is more than 10 µg/mL. Further, the concentration for 50% growth inhibition (GI50) with K562 and in the assay on L929 was more than 10 µg/mL each time.
As to `CC(C)(O)[C@@H]1CC2=C(O1)C(=O)c1ccccc1C2=O` [STENOCARPOQUINONE B], the MIC came out at 6.25 µg/mL (≈ 24.2 µM) in the assay with Mycolicibacterium vaccae; 25 µg/mL (≈ 96.8 µM) in assay [1]; 12.5 µg/mL (≈ 48.4 µM) against Staphylococcus aureus; 25 µg/mL (≈ 96.8 µM) in the assay on Enterococcus faecalis; 12.5 µg/mL (≈ 48.4 µM) against Candida albicans; 12.5 µg/mL (≈ 48.4 µM) in the assay on Mycolicibacterium aurum. The minimal inhibitory concentration (MIC) in assay [2] was found to be 12.5 µg/mL (≈ 48.4 µM). Moreover, the CC50 in the assay with HeLa stood at 4.3 µg/mL (≈ 16.6 µM). Further, the values for the GI50 in the assay with K562 and in the assay with L929 were 0.2 µg/mL (≈ 0.774 µM) and 1.2 µg/mL (≈ 4.65 µM), respectively.
`CC(C)(O)c1cc2c(o1)C(=O)c1ccccc1C2=O` [AVICEQUINONE C]: the minimum inhibitory concentration (MIC) is 6.25 µg/mL (≈ 24.4 µM) in the assay with Mycolicibacterium vaccae; 12.5 µg/mL (≈ 48.8 µM) in [1]; 6.25 µg/mL (≈ 24.4 µM) in the assay on Staphylococcus aureus; 50 µg/mL (≈ 195 µM) against Enterococcus faecalis; 12.5 µg/mL (≈ 48.8 µM) against Candida albicans; 6.25 µg/mL (≈ 24.4 µM) with Mycolicibacterium aurum. In addition, 6.25 µg/mL (≈ 24.4 µM) was the least that counted as inhibitory in assay [2] (MIC). In addition, the midpoint of cytotoxicity in the assay on HeLa, the CC50, lay at 3.2 µg/mL (≈ 12.5 µM). Besides, the values for the GI50 in the assay on K562 and in the assay with L929 were 1.1 µg/mL (≈ 4.29 µM) and 0.8 µg/mL (≈ 3.12 µM), respectively.
The compound `COc1c2c(c(OC)c3ccccc13)[C@H](O)[C@@H](C(C)(C)O)O2` [AVICENOL A] registered a CC50 in the assay on HeLa of more than 10 µg/mL. The concentration for 50% growth inhibition (GI50) with K562 and in the assay with L929 was more than 10 µg/mL each time.
`CC(C)(O)[C@H]1OC2=C(C(=O)c3ccccc3C2=O)[C@@H]1O` [AVICEQUINONE A]: the MIC against Mycolicibacterium vaccae is 12.5 µg/mL (≈ 45.6 µM); in assay [1], 12.5 µg/mL (≈ 45.6 µM); in the assay on Staphylococcus aureus, 6.25 µg/mL (≈ 22.8 µM); in the assay on Enterococcus faecalis it was 50 µg/mL (≈ 182 µM); against Candida albicans, 12.5 µg/mL (≈ 45.6 µM); against Mycolicibacterium aurum, 12.5 µg/mL (≈ 45.6 µM). In addition, the MIC in [2] was determined as 12.5 µg/mL (≈ 45.6 µM).

By CC50 is commonly meant the concentration that lowers cell viability or growth by half. Higher therefore signals lower toxicity to the cells. Broadly, the GI50 is the concentration that inhibits growth by half. Low readings indicate greater sensitivity of the cells, high ones lower sensitivity of the cells. Usually MIC stands for the smallest concentration in the dilution series that meets the test's criterion for growth inhibition.
